NR2E3 ag-1: NR2E3 agonists in two-hybrid cells, primary screen, cell-based, luminescence, CHO-S, Gal4-NCOR/VP16-NR2E3 | Photoreceptor-specific nuclear receptor (Homo sapiens), Q9Y5X4 | luciferase | inhibition of corepressor binding, % at 3.98 µM | 0.35% of 360,000 active | AID 602229, 2012;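 active = inhibition above the mean of all tested compounds plus 3 SD, cut at about 70% in these data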;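 also: higher means lower luciferase signal from less NR2E3 corepressor binding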
NR2E3 ag-2: inhibitors of NR2E3-RetCOR corepressor binding, primary screen, NR2E3 agonist project, biochemical, TR-FRET, GST-NR2E3, biotin-RetCOR. Photoreceptor-specific nuclear receptor (Homo sapiens), Q9Y5X4. 1536-well. inhibition of corepressor binding, % at 4.78 µM. 0.12% of 320,000 active;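 active = percent inhibition above the cutoff of mean plus 3 SD of all tested compounds, set per screening campaign, cut at about 20% in these data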
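System: GST-NR2E3 and biotin-RetCOR proteins; probe or stimulus: 7 nM biotin-RetCOR; doses: compound at 4.8 µM, single dose; schedule: Compound–protein incubation for 5 h at 4 °C; detection: time-resolved FRET; read-out: percent inhibition; controls: biotin wells as high control, 0.6% DMSO wells as low control; format: 1536-well plates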
PG9 binder: binders of HIV-1 gp120 antibody PG9, primary screen, biochemical, TR-FRET. HIV-1 gp120 / PG9 antibody interaction. TR-FRET gp120-PG9 antibody binding. inhibition, % at 6.7 µM. 0.43% of 360,000 active; in the data active = inhibition above about 8.5%
NR1D1 modulator: modulators of Rev-erb alpha DNA binding, primary screen, biochemical, FITC-DNA, fluorescence polarization, uHTS; Nuclear receptor subfamily 1 group D member 1 (Homo sapiens), P20393; Rev-erbα–FITC-DNA binding, 90 min; activity, % at 10 µM; 0.79% of 370,000 active; AID 1259318, 2017;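 active = activity above about 14%, limit read from the data; passing the limit was not always enough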
Target sequence (P20393 whole entry, looked up): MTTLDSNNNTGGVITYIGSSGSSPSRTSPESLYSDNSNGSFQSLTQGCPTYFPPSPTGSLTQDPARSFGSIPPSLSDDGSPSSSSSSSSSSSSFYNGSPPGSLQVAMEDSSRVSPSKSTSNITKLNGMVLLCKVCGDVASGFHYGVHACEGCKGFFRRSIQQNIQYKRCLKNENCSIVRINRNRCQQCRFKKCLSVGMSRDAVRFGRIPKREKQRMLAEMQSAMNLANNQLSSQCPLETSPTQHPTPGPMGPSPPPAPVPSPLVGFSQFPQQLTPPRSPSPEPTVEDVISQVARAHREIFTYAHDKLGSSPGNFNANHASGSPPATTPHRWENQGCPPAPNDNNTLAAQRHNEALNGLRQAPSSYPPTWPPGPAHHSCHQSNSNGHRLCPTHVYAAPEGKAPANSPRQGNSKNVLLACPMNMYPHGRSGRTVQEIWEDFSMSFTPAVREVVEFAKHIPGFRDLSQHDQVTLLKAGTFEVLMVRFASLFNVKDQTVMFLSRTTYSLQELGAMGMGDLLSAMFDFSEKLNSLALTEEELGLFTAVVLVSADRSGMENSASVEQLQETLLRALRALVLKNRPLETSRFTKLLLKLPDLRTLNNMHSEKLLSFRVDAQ
Rev-erbA confirm: modulators of Rev-erb alpha DNA binding, confirmation, biochemical, FITC-DNA, fluorescence polarization, single point | shares compounds with NR1D1 modulator | 90 min | activation, % at 25 µM | 61% of 3,000 active | AID 1259319, 2017;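 active = activation at or above a set limit, or at least 3 SD above the negative control mean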
RORg DNA counter: modulation of RORgamma DNA binding, dose response, counter-screen for Rev-erb alpha modulator project, biochemical, fluorescence polarization, FITC-DNA; AID 1259320, 2017; IC50, µM; 8% of 910 active; purified RORgamma protein-FITC-DNA binding; shares compounds with NR1D1 modulator;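 active = Compounds whose fitted half-maximal concentration for disrupting protein-DNA binding is below 10 micromolar; the record names Rev-erb in its text, so the target is in doubt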
Each line names hits and unclear results; the compound was inactive in the other large screens (follow-up assays come after a bar, where shown). An excerpt weighted towards active compounds, which were near 1.5% of everything screened.

O=C(CSc1ncnc2c(-c3ccc(Cl)cc3)nsc12)c1ccccc1	NR1D1 modulator 33.8 | Rev-erbA confirm 18.9
COc1ccc(OC)c(NC(=O)c2ccccc2N(Cc2ccccc2)C(=O)C(C)Cl)c1 (stereo not given)	none (no result: NR2E3 ag-1, NR2E3 ag-2, PG9 binder)
CC(C)CCNc1nnnc2c1sc1nc(N3CCOCC3)c3c(c12)CC(C)(C)SC3	NR1D1 modulator 21 | Rev-erbA confirm inactive
COCCn1c(=NC(=O)c2ccc3c(c2)OCCO3)sc2cc(S(N)(=O)=O)ccc21	NR1D1 modulator 29 | Rev-erbA confirm 38 | RORg DNA counter inactive
C=CCNC(=O)C1CC1(c1cccc(C)c1)c1cccc(C)c1 (stereo not given)	none
CCOc1ccc(CCNC(=O)c2cc3sccc3n2CC)cc1OC	none (no result: NR2E3 ag-1, NR2E3 ag-2, PG9 binder)
CCOC(=O)C1CCN(c2c(-c3ccccc3)c3cc(Cl)ccc3[nH]c2=O)CC1	NR1D1 modulator 37 | Rev-erbA confirm inactive
Cc1cccn2c(=O)c3cc(C(=O)N4COCC4(C)C)n(Cc4ccccc4)c3nc12	NR1D1 modulator 31 | Rev-erbA confirm inactive
CCN1/C(=C/c2ccc3cc(C)ccc3[n+]2CC)Sc2ccc3sccc3c21	none (no result: PG9 binder, NR1D1 modulator)
COc1ccc(CNC(=O)O[C@H]2CC[C@@]34CCCN3C(=O)CCC[C@H]4C2)cc1OC	none (no result: NR2E3 ag-1, NR2E3 ag-2, PG9 binder)
CN1/C(=C\C=C2/SC(=S)NC2=O)C(C)(C)c2ccccc21	NR1D1 modulator 37 | Rev-erbA confirm 19
CC1(C)S[C@@H]2[C@H](NC(=O)[C@H](NC(=O)N3CCNC3=O)c3ccccc3)C(=O)N2C1C(=O)O (stereo not given in full)	none (no result: NR2E3 ag-1, NR2E3 ag-2, PG9 binder)
CCCCNS(=O)(=O)/C=C/c1ccc(OC)cc1CNC(=O)OC(C)(C)C	none (no result: NR2E3 ag-1, NR2E3 ag-2, PG9 binder)
COc1ccc2cc(C(=O)COC(=O)COc3ccc4c(C)cc(=O)oc4c3)ccc2c1	NR1D1 modulator 85.2 | Rev-erbA confirm 52.3 | RORg DNA counter inactive
COc1ccc(-c2cc(-c3cccs3)c(C#N)c(SCC(=O)NCc3ccccc3)n2)cc1	NR1D1 modulator 52 | Rev-erbA confirm 26
C=CCC[C@@H](Cc1ccc(F)cc1)C(=O)OC[C@H](C)NC(=O)[C@@H](CC=C)CC(=O)N(CCO)Cc1ccccc1	NR1D1 modulator 13.1 (no result: NR2E3 ag-2) | Rev-erbA confirm inactive
COc1ccc(C(C)(C)C)cc1NC(=O)OC[C@@H]1CSCCS(=O)(=O)N1	none (no result: NR2E3 ag-1, NR2E3 ag-2)
Cc1ccc(N(Cc2cc3ccc(C)cc3[nH]c2=O)S(=O)(=O)c2ccccc2)cc1	NR1D1 modulator 33.6 | Rev-erbA confirm 19.1
CC(C)CSc1ncccc1-c1nc2ccccc2[nH]1	NR1D1 modulator 16.8 (no result: NR2E3 ag-1, NR2E3 ag-2, PG9 binder) | Rev-erbA confirm 11.3
CCOC(=O)C1(Cc2ccccc2)CCN(Cc2ccc(C)cc2)CC1	none (no result: NR2E3 ag-1, NR2E3 ag-2, PG9 binder)
CS(=O)(=O)N[C@@H]1C[C@@H]2O[C@H](CO)CC[C@@H]2O[C@@H]1CCc1ccc(/C=C/c2ccccc2)cc1	none (no result: NR2E3 ag-1, NR2E3 ag-2, PG9 binder)
COCCn1c(=NC(=O)c2nc3ccccc3s2)sc2cc(S(C)(=O)=O)ccc21	NR1D1 modulator 89 | Rev-erbA confirm 63 | RORg DNA counter inactive
O=C(Nc1cccnc1)c1sc2cccc(F)c2c1Cl	none
CC[n+]1ccccc1/C=C/c1ccc(N(C)C)cc1	none (no result: NR2E3 ag-2)
CCCCN(Cc1ccccc1)S(=O)(=O)c1ccc2c(c1)n(C)c(=O)c(=O)n2C	NR1D1 modulator 45 | Rev-erbA confirm inactive
CC(=O)OC12CCCN(C1)/C(=C/c1ccc(Cl)cc1)C2 (stereo not given)	none (no result: NR2E3 ag-1, NR2E3 ag-2, PG9 binder)
Cn1cc(C2=C(c3ccc(Cl)cc3Cl)C(=O)NC2=O)c2ccccc21	NR1D1 modulator 36 | Rev-erbA confirm 20
